Measurements as given in ChEMBL document CHEMBL1143108, “Design and SAR of selective T-type calcium channel antagonists containing a biaryl sulfonamide core” (Bioorg Med Chem Lett, 2008).

Tests used:
[1] = target: T1, Voltage-dependent T-type calcium channel subunit alpha-1H (Homo sapiens, UniProt O95180); test: Antagonist activity at human alpha1H T-type calcium channel expressed in HEK293 cells by patch clamp technique; assay type: functional, cell-based
Summary of the method: (§1)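 Whole-cell patch clamp. Peak inward current measured before and after compound addition to the bath.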

[2] = target: T1, Voltage-dependent T-type calcium channel subunit alpha-1H; test: Antagonist activity at human alpha1H T-type calcium channel expressed in HEK293 cells at 1 uM by patch clamp technique; assay type: functional, cell-based; summary of the method: as §1
[3] = target: Voltage-gated L-type calcium channel (Rattus norvegicus, UniProt P22002+Q02485+P27732); test: Antagonist activity at L-type calcium channel in rat aorta; assay type: functional, tissue-based
Summary of the method: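 Rat aorta rings contracted near-maximally with KCl. Test compound added at increasing doses, and IC50 taken for inhibition of force as a functional L-type calcium channel read-out.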

[4] = Ratio of IC50 for L-type calcium channel in rat aorta method to IC50 for human T-type calcium channel in patch clamp method; assay type: tissue-based

T1 sequence (O95180 whole entry): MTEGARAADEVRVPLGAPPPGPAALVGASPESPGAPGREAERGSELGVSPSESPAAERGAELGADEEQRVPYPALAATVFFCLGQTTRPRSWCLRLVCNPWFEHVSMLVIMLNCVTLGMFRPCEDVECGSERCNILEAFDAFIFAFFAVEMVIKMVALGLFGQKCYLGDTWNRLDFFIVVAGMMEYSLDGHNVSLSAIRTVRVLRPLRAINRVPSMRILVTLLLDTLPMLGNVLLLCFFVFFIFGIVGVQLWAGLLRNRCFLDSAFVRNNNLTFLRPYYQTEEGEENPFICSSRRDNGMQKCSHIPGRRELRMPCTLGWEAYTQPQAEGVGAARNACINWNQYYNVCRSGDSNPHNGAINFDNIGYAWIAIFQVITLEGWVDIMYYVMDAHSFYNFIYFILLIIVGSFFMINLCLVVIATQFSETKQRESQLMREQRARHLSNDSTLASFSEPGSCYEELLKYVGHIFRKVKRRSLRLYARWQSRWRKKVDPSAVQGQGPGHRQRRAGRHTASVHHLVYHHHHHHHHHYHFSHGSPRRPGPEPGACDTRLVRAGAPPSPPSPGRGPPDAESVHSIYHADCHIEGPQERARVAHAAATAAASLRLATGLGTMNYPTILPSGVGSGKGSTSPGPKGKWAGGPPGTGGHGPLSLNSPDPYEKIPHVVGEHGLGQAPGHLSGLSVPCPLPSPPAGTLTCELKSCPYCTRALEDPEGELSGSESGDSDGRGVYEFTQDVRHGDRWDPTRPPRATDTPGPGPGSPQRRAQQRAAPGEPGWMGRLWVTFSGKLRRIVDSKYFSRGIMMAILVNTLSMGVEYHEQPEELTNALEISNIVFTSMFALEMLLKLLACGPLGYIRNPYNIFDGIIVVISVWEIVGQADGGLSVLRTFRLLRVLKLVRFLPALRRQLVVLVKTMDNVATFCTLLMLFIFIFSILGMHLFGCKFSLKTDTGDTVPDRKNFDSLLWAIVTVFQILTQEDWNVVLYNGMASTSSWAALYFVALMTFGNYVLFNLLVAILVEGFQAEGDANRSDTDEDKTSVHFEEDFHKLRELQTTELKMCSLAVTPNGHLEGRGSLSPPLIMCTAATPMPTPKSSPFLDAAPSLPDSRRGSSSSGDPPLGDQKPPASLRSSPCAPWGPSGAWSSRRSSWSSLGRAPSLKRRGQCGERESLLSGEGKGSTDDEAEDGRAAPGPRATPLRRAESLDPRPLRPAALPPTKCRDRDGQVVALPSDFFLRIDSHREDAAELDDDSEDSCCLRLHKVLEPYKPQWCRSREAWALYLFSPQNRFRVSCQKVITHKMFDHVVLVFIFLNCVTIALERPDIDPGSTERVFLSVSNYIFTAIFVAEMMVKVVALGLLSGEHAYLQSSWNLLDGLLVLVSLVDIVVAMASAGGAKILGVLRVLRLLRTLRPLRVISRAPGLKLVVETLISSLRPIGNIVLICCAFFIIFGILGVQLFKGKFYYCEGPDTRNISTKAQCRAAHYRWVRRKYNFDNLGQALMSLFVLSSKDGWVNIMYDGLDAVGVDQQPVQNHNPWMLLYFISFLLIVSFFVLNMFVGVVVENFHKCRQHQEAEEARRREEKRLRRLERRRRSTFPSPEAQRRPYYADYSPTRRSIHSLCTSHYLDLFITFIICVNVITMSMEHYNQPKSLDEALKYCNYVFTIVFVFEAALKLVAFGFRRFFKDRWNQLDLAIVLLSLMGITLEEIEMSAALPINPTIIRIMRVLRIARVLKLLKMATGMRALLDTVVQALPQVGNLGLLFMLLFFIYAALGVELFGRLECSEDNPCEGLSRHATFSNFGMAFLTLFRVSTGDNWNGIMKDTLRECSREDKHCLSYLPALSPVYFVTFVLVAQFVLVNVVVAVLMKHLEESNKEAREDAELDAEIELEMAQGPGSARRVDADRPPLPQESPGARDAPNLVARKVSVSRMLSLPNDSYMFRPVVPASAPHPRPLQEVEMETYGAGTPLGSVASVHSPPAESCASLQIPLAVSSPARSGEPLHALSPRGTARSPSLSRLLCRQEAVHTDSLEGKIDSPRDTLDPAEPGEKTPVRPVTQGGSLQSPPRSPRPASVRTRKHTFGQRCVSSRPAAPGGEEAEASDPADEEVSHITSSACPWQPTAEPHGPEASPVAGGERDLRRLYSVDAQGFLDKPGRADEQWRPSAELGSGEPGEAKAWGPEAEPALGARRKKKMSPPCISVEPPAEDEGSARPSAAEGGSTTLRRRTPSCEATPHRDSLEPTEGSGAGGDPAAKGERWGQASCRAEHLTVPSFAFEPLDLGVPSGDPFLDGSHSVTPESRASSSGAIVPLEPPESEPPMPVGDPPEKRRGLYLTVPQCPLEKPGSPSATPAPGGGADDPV

Row | Compound | IC50 [1] [nM] | inhibition [2] [%] | IC50 [3] [nM] | Ratio IC50 [4]
1 | CC(C)OC(=O)CN(c1cccc(Cl)c1)S(=O)(=O)c1cccc(NC(=O)CN(C)C(=O)OCc2ccccc2)c1 | 240 | 78 | 15000 | 62
2 | CC(=O)N(CCCN(C)S(=O)(=O)c1ccc(Oc2ccccc2)cc1)Cc1cccc(Cl)c1 |  | 30 |  | 
3 | CC(C)OC(=O)CN(c1cccc(Cl)c1)S(=O)(=O)c1cccc(NC(=O)CCNC(=O)OCc2ccccc2)c1 | 420 | 73 | 17000 | 41
4 | CC(=O)N(CCCN(C)S(=O)(=O)c1ccc(Oc2ccccc2)cc1)C(CC(=O)OC(C)C)c1cccc(Cl)c1 (stereo unspecified) |  | 17 |  | 
5 | CC(C)NC(=O)CN(c1cccc(Cl)c1)S(=O)(=O)c1cccc(NC(=O)CN(C)C(=O)OCc2ccccc2)c1 | 1700 |  | > 30000 | > 17
6 | CC(C)OC(=O)CN(c1cccc(Cl)c1)S(=O)(=O)c1cccc(NC(=O)Cc2ccccc2)c1 |  | 40 |  | 
7 | CC1=C(C(=O)OC(C)C)C(c2cccc(Cl)c2)N(CCCN(C)C(=O)c2ccc(Oc3ccccc3)cc2)C(=O)N1 (single isomer, unassigned; enantiomer 1) | 180 |  |  | 
8 | CC1=C(C(=O)OC(C)C)C(c2cccc(Cl)c2)N(CCCN(C)C(=O)c2ccc(Oc3ccccc3)cc2)C(=O)N1 (single isomer, unassigned; enantiomer 2) | 650 |  | 3800 | 
9 | CC(C)CCCN(c1cccc(Cl)c1)S(=O)(=O)c1cccc(NC(=O)CN(C)C(=O)OCc2ccccc2)c1 | 180 |  | 12000 | 67
10 | CC1=C(C(=O)OC(C)C)C(c2cccc(Cl)c2)N(CCCN(C)C(=O)c2ccc(Oc3ccccc3)cc2)C(=O)N1 (stereo unspecified) | 250 |  | 2100 | 
11 | CC(=O)N(CCCN(C)C(=O)c1ccc(Oc2ccccc2)cc1)Cc1cccc(Cl)c1 |  | 5 |  | 
12 | CC(=O)Nc1cccc(S(=O)(=O)N(CC(=O)OC(C)C)c2cccc(Cl)c2)c1 |  | 0 |  | 
13 | CCOC(=O)CN(c1cccc(Cl)c1)S(=O)(=O)c1cccc(NC(=O)CN(C)C(=O)OCc2ccccc2)c1 |  | 35 |  | 
14 | CN(CC(=O)Nc1cccc(S(=O)(=O)N(CC(=O)O)c2cccc(Cl)c2)c1)C(=O)OCc1ccccc1 |  | 11 |  | 
15 | CC(C)OC(=O)c1ccc(NC(=O)CCc2ccccc2)cc1-c1cccc(Cl)c1 |  | 6 |  | 
16 | CN(CC(=O)Nc1cccc(S(=O)(=O)N(Cc2ccccc2)c2cccc(Cl)c2)c1)C(=O)OCc1ccccc1 | 110 |  | 12000 | 109
17 | CC(C)OC(=O)c1ccc(NC(=O)CN(C)C(=O)OCc2ccccc2)cc1-c1cccc(Cl)c1 |  | 24 |  | 
18 | COCC(=O)O[C@]1(CCN(C)CCCc2nc3ccccc3[nH]2)CCc2cc(F)ccc2[C@@H]1C(C)C [MIBEFRADIL] |  |  | 7000 | 
19 | CC(C)OC(=O)CN(c1cccc(Cl)c1)S(=O)(=O)c1cccc(NC(=O)CCc2ccccc2)c1 | 540 |  | > 30000 | > 55
20 | CN(C)CCNC(=O)CN(c1cccc(Cl)c1)S(=O)(=O)c1cccc(NC(=O)CN(C)C(=O)OCc2ccccc2)c1 |  | 22 |  | 
